CC50 and IC50 data for 29 molecules are collected here from ChEMBL document CHEMBL4007461, “Synthesis, Antiviral Potency, in Vitro ADMET, and X-ray Structure of Potent CD4 Mimics as Entry Inhibitors That Target the Phe43 Cavity of HIV-1 gp120” (J Med Chem, 2017).

Series [1] in a line: Cytotoxicity against human MT2 cells incubated for 4 days by XTT assay. In kind it is cell-based. Particulars: MT2 cells. Summed up: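 Run alongside the MT-2 multicycle infection assay. Compound at graded concentrations mixed with an equal volume of MT-2 cells (10^5 cells/ml). Medium replaced next day and culture continued four days.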
(Tetrazolium assays rely on reduction of a dye to a coloured formazan, in cell work by metabolically active cells.)

A short description of series [2]: Cytotoxicity against human TZM-bl cells incubated for 3 days by XTT assay. The settings on record: TZM-bl cells. In kind it is cell-based. The method in brief:
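TZM-bl cells, 1 x 10^4/well, cultured overnight at 37 °C. Compounds added at graded concentrations for three days.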

Series [3] has as its system Human immunodeficiency virus 1. Kind of series: Antiviral activity against X4 tropic HIV1 HXB2 infected in human TZM-bl cells pretreated with virus for 30 mins followed by 3 days incubation with cells by luciferase reporter gene based single cycle infection assay. The format is functional, cell-based. The method in brief: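 TZM-bl cells (1 x 10^4/well) were cultured overnight at 37 °C. HXB2-Env pseudovirus was preincubated 30 min with graded compound concentrations, then added to the cells for 3 days. Cells were washed and lysed, and luciferase was read. IC50 came from percent inhibition.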
(In general: Reporter assays use an easily measured gene product as a stand-in for the process of interest.)

The subject of series [4] is Human immunodeficiency virus 1. Kind of series: Antiviral activity against HIV1 3B infected in human MT2 cells assessed as inhibition of p24 antigen production pretreated with virus for 30 mins followed by 4 days incubation with cells by sandwich ELISA based multicycle infection assay. In kind it is functional, cell-based. The method in brief:
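MT-2 cells were infected with HIV-1 IIIB at 100 TCID50 and preincubated 30 min with graded compound concentrations. Medium was replaced next day. Supernatants were collected 4 days post-infection, lysed with equal volume 5% Triton X-100, and p24 was measured by sandwich ELISA. IC50 came from percent inhibition of p24.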
In general terms: An ELISA detects its analyte on a solid surface through an enzyme-linked reagent.

The mark [5] stands for this setting: Human immunodeficiency virus 1, HXB2, TZM-bl.
Where [6] appears, read: Human immunodeficiency virus 1, 3B, MT2.

With `NCC(NC(=O)c1ccc(-c2ccc(Cl)c(F)c2)[nH]1)c1ncc(CO)s1` (stereo in doubt; 82A), the CC50 at 96 h in series [1] was found to be 32 µM. This molecule also came in with a CC50 at 72 h in series [2] of 37.4 µM. Besides, the values for the IC50 in series [3] (setting [5]) and in series [4] (setting [6]) were 1.1 µM and 0.94 µM, respectively.
In series [1], `CNCC(NC(=O)c1ccc(-c2ccc(Cl)c(F)c2)[nH]1)c1ncc(CO)s1` (stereo in doubt; 86A) gave a CC50 at 96 h of 18.4 µM. This molecule returned a CC50 at 72 h in series [2] of 17.4 µM. The results for the IC50 in series [3] (setting [5]) and in series [4] (setting [6]) were 1.4 µM and 3.9 µM, respectively.
For `CNCC(NC(=O)c1ccc(-c2cc(F)c(Cl)c(F)c2)[nH]1)c1ncc(CO)s1` (stereo in doubt; 88A) the same measures were 14 µM, 10.4 µM, 0.36 µM and 0.36 µM.
The corresponding values for `Cc1ccc(-c2ccc(C(=O)NC(CN(C)C)c3nc(C)c(CO)s3)[nH]2)cc1F` (stereo not drawn) are greater than 40 µM, greater than 40 µM, greater than 40 µM and greater than 20 µM.
For `Cc1nc(C(CCN)NC(=O)c2ccc(-c3ccc(F)c(Cl)c3)[nH]2)sc1CO` (stereo in doubt; 62A) the same measures were 25.1 µM, 25.5 µM, 6.6 µM and 7.8 µM.
`Cc1nc(C(CN(C)C)NC(=O)c2ccc(-c3ccc(Cl)c(F)c3)[nH]2)sc1CO` (stereo in doubt; 45A) gave a CC50 at 96 h in series [1] greater than 40 µM. Also, the CC50 at 72 h in series [2] is greater than 40 µM. Moreover, the IC50 in series [3] (setting [5]) is 16.7 µM; in series [4] (setting [6]), greater than 20 µM.
In series [1], `Cc1nc(C(CCN(C)C)NC(=O)c2ccc(-c3cccc(Cl)c3)[nH]2)sc1CO` (stereo in doubt; 67A) returned a CC50 at 96 h of 26 µM. Besides, half-maximal cytotoxicity in series [2] (CC50 at 72 h) was put at 29.4 µM. In addition, the IC50 in series [3] (setting [5]) was determined as 10.4 µM; in series [4] (setting [6]), 13.8 µM.
Take `Cc1nc(C(CN)NC(=O)c2ncc(-c3ccc(Cl)cc3)[nH]2)sc1CO` (stereo in doubt; 30B): in series [3], the IC50 was determined as 35 µM.
Turning to `CNCCC(NC(=O)c1ccc(-c2cccc(Cl)c2)[nH]1)c1nc(C)c(CO)s1` (stereo in doubt; 64A), half-maximal cytotoxicity in series [1] (CC50 at 96 h) was put at 25.1 µM. Further, in series [2], the CC50 at 72 h was 23 µM. Further, the IC50 turned out to be 6.3 µM in series [3] (setting [5]) and 7.8 µM in series [4] (setting [6]).
In series [1], `CNCC(NC(=O)c1ccc(-c2ccc(Cl)cc2)[nH]1)c1nc(C)c(CO)s1` (stereo in doubt; 41A) came in with a CC50 at 96 h of 27.2 µM. The same molecule showed a CC50 at 72 h in series [2] of 28.4 µM. The 50% inhibitory concentration (IC50) in series [4] (setting [6]) came to 5.5 µM.
`Cc1ccc(-c2ccc(C(=O)NC(CN)c3ncc(CO)s3)[nH]2)cc1F` (stereo in doubt; 83A): the CC50 at 96 h in series [1] is 35.2 µM. Moreover, it took 39.2 µM to reach half-maximal cytotoxicity in series [2] (CC50 at 72 h). Further, the IC50 in series [4] stood at 1.6 µM.
The molecule `Cc1nc(C(CN)NC(=O)c2ncc(-c3ccc(Cl)cc3)[nH]2)sc1CO` (stereo in doubt; 30A) returned a CC50 at 96 h in series [1] greater than 51 µM. This molecule also had a CC50 at 72 h in series [2] greater than 51 µM. For the same molecule, the IC50 in series [3] (setting [5]) is 51 µM; in series [4] (setting [6]) it was greater than 26 µM.
Take `COc1cc(C(=O)NC(CN)c2nc(C)c(CO)s2)[nH]c1-c1ccc(Cl)cc1` (stereo in doubt; 29A): the CC50 at 96 h in series [1] was determined as 25 µM. In series [2], this molecule had a CC50 at 72 h of 25.4 µM. The IC50 is 22.2 µM in series [3] (setting [5]) and greater than 24 µM in series [4] (setting [6]).
On to `CNCC(NC(=O)c1ccc(-c2ccc(C)c(F)c2)[nH]1)c1ncc(CO)s1` (stereo in doubt; 87A), for which the CC50 at 96 h in series [1] turned out to be 26.6 µM. Moreover, the CC50 at 72 h in series [2] came out at 22.3 µM. In addition, the IC50 in series [3] (setting [5]) was 2 µM; in series [4], 4.4 µM.
In series [1], `Cc1cc(-c2ccc(Cl)cc2)[nH]c1C(=O)NC(CN)c1nc(C)c(CO)s1` (stereo in doubt; 27A) came in with a CC50 at 96 h of 20.2 µM. Besides, half-maximal cytotoxicity in series [2] (CC50 at 72 h) was put at 26.4 µM. For the same molecule, the IC50 in series [3] (setting [5]) was 1.1 µM; in series [4] (setting [6]) it was 3.9 µM.
Take `Cc1nc(C(CCN(C)C)NC(=O)c2ccc(-c3ccc(F)c(Cl)c3)[nH]2)sc1CO` (stereo in doubt; 68A): the CC50 at 96 h in series [1] was determined as 19.1 µM. Besides, the CC50 at 72 h in series [2] came out at 21.3 µM. Besides, the IC50 in series [3] (setting [5]) is 1.5 µM; in series [4] (setting [6]), 3.7 µM.
For `Cc1nc(C(CN)NC(=O)c2cnc(-c3ccc(Cl)cc3)[nH]2)sc1CO` (stereo not drawn) the same measures were greater than 51 µM, greater than 51 µM, greater than 51 µM and greater than 26 µM.
For `Cc1nc(C(CN(C)C)NC(=O)c2ccc(-c3ccc(Cl)cc3)[nH]2)sc1CO` (stereo not drawn) the same measures were greater than 40 µM, greater than 40 µM, greater than 40 µM and greater than 40 µM.
Consider `CNCCC(NC(=O)c1ccc(-c2ccc(F)c(Cl)c2)[nH]1)c1nc(C)c(CO)s1` (stereo in doubt; 65A), for which the CC50 at 96 h in series [1] stood at 22.6 µM. Besides, half-maximal cytotoxicity in series [2] (CC50 at 72 h) was put at 22 µM. Also, the results for the IC50 in series [3] and in series [4] (setting [6]) were 1.5 µM and 3.9 µM, respectively.
`Cc1nc(C(CN)NC(=O)c2ccc(-c3ccc(F)c(F)c3)[nH]2)sc1CO` (stereo in doubt; 25A) displayed a CC50 at 96 h in series [1] of 61.2 µM. The molecule further registered a CC50 at 72 h in series [2] of 57.3 µM. Moreover, the IC50 in series [3] (setting [5]) stood at 3.4 µM; in series [4] (setting [6]), 6 µM.
On to `Cc1nc(C(CN)NC(=O)c2ccc(-c3ccc(Cl)cc3)n2C)sc1CO` (stereo in doubt; 26A), for which, in series [1], half-maximal cytotoxicity (CC50 at 96 h) was put at 26.6 µM. This molecule also showed a CC50 at 72 h in series [2] of 36.7 µM. Further, the IC50 in series [3] (setting [5]) was 25.8 µM; in series [4] (setting [6]) it was greater than 25 µM.
The corresponding values for `CNCC(NC(=O)c1ccc(-c2ccc(Cl)c(F)c2)[nH]1)c1nc(C)c(CO)s1` (stereo in doubt; 42A) are 21.7 µM, 20.6 µM, 1.6 µM and 2.4 µM.
Take `NCC(NC(=O)c1ccc(-c2ccc(Cl)cc2)[nH]1)c1ncc(CO)s1` (stereo in doubt; 81A): the CC50 at 96 h in series [1] was found to be 35.6 µM. In series [2], this molecule came in with a CC50 at 72 h of 38 µM. For the same molecule, the IC50 worked out at 1.3 µM in series [3] (setting [5]) and 1.4 µM in series [4] (setting [6]).
The corresponding values for `COc1ccc(-c2ccc(C(=O)NC(CN)c3ncc(CO)s3)[nH]2)cc1OC` (stereo not drawn) are greater than 50 µM, greater than 50 µM, greater than 50 µM and greater than 50 µM.
Molecule `Cc1cc(-c2ccc(C(=O)NC(CCN(C)C)c3nc(C)c(CO)s3)[nH]2)ccc1F` (stereo in doubt; 69A) returned a CC50 at 96 h in series [1] of 25.1 µM. This molecule showed a CC50 at 72 h in series [2] of 23.7 µM. Moreover, the half-inhibitory concentration (IC50) was determined as 1.9 µM in series [3] and 2.1 µM in series [4] (setting [6]).
Take `Cc1nc(C(CN(C)C)NC(=O)c2ccc(-c3ccc(Cl)c(F)c3)[nH]2)sc1CO` (stereo in doubt; 45B): the values for the IC50 in series [3] and in series [4] were 19 µM and 19.2 µM, respectively.
On to `CNCC(NC(=O)c1ccc(-c2ccc(C)c(F)c2)[nH]1)c1nc(C)c(CO)s1` (stereo in doubt; 43A), for which, in series [1], the CC50 at 96 h is 34.4 µM. For the same molecule, in series [2], the midpoint of cytotoxicity, the CC50 at 72 h, lay at 33.5 µM. The IC50 in series [4] (setting [6]) amounted to 1.1 µM.
In series [1], `CNCCC(NC(=O)c1ccc(-c2ccc(F)c(C)c2)[nH]1)c1nc(C)c(CO)s1` (stereo in doubt; 66A) yielded a CC50 at 96 h of 25.9 µM. The CC50 at 72 h in series [2] came to 38.9 µM. In addition, the IC50 in series [3] (setting [5]) and in series [4] (setting [6]) was 4.1 µM each time.
Regarding `Cc1cc(-c2ccc(C(=O)NC(CCN)c3nc(C)c(CO)s3)[nH]2)ccc1F` (stereo in doubt; 63A), half-maximal cytotoxicity in series [1] (CC50 at 96 h) was put at 35.8 µM. In series [2], this molecule gave a CC50 at 72 h of 33 µM. The IC50 worked out at 5.7 µM in series [3] (setting [5]) and 1.8 µM in series [4] (setting [6]).

By CC50 is commonly meant the concentration that lowers cell viability or growth by half. The IC50 is the concentration at which inhibition is half-maximal.
